High-throughput results: PubChem, several laboratories
Only some compounds are listed: those with a hit (about 2.4% of all), similar ones and a draw of the others.
Neddyl block = cullin neddylation inhibition; TR-FRET cullin neddylation, biochemical; inhibition, % at 25 µM; AID 651699; P61081+Q13564; actives 0.58% (n = 360,000); in the data active means inhibition above about 36%
Target sequence (P61081 whole entry, looked up): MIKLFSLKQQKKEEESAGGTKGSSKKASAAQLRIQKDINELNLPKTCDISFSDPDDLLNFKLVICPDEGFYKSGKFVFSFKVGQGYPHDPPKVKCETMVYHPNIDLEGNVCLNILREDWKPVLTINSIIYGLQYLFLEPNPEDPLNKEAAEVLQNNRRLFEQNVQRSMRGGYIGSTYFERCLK
Target sequence (Q13564 whole entry, looked up): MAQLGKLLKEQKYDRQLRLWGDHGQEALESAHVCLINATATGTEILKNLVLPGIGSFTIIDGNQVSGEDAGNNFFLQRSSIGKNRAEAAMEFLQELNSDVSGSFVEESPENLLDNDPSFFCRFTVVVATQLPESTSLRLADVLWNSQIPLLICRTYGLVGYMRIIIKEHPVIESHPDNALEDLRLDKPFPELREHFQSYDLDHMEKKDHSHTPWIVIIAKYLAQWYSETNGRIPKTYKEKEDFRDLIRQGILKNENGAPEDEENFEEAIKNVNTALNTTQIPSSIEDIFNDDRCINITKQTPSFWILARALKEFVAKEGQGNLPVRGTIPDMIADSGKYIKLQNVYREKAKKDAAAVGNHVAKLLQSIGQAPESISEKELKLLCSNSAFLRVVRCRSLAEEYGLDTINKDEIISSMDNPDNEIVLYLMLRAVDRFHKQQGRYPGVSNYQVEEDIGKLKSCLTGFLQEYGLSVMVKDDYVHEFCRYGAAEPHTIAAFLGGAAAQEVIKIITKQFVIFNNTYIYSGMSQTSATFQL
TbMetRS inhib = blocks T. brucei methionyl-tRNA synthetase activity. purified T. brucei MetRS, ATP depletion, Kinase-Glo luminescence. actives 0.4% (n = 360,000). AID 624268. inhibition, % at 11.9 µM;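 active means inhibition above a per-plate cutoff of the control wells' mean inhibition plus 3 SD, cut at about 5.5% in these data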;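 further: 0% = DMSO wells median and 100% = median of wells with control inhibitor compound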
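Test system – parasite MetRS enzyme · Reagent – substrates ATP, L-methionine and bulk Escherichia coli tRNA · Doses – 11.9 µM compound single dose, 0.9% DMSO · Times – 15 min enzyme-compound preincubation, 2 h reaction, 10 min detection, 25 °C · Signal – Kinase-Glo luminescence, ATP depletion format · Controls – DMSO-only wells as low control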
PREPL inh = inhibitors of human prolyl oligopeptidase-like enzyme PREPL. recombinant PREPL, fluorescence polarization activity-based probe. inhibition, % at 5.96 µM. actives 0.68% (n = 320,000);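 further: 0% = enzyme with DMSO and 100% = wells lacking enzyme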
Rpn11 inh = blocks the human proteasome subunit Rpn11; actives 0.59% (n = 360,000); inhibition, % at 20 µM; human 26S proteasome, Ub4-pepOG fluorescence polarization; 20S core pre-blocked with epoxomicin;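 active means inhibition at 20 µM, scaled to each plate's controls, above about 33%, limit read from the data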
HNF4A DNA FP = change in binding of human HNF4 alpha to DNA | HNF4a-FITC DNA binding, fluorescence polarization, 1 h | activity change, % at 10 µM | actives 0.3% (n = 360,000) | AID 1224865; in the data active means activity change above about 30%, passing the limit was not always enough
CSN deneddyl inh = CSN deneddylation inhibition | Purified CSN, SCF-Nedd8-OG deneddylation, fluorescence polarization | inhibition, % at 12.5 µM | actives 0.38% (n = 360,000) | AID 651999;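 active means pattern-corrected inhibition above about 35%, with an unprinted fluorescence ratio check between 0.5 and 1.5, limit read from the data, passing the limit was not always enough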;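 further: 0% = enzyme with substrate and 100% = substrate without enzyme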
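Detection – fluorescence polarization · System – HEK293T-derived human Csn5 enzyme · Controls – substrate-only high control, full reaction low control · Timing – 90 min, room temperature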
PREPL confirm = human PREPL inhibition, confirmation; recombinant PREPL, fluorescence polarization activity probe; actives 67% (n = 2,000); AID 2803; inhibition, % at 5.96 µM; shares compounds with PREPL inh;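 further: 0% = protein with DMSO and 100% = wells lacking protein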
* hit, by the source's call; i = inactive; nt = no result shown. Unless noted, no stated cut-off is given here; in the data, active means inhibition above about 43%; inactive means the rest.

SMILES | Neddyl block | TbMetRS inhib | PREPL inh | Rpn11 inh | HNF4A DNA FP | CSN deneddyl inh | PREPL confirm
COc1cc(/C=N\Nc2nc3ccccc3[nH]2)cc(OC)c1OC | 29 | 5 | 43* | -10 | 0 | 3 | 22
CC(C)[C@@H]1CN=C(N)N1C[C@@H]1CCCN1C[C@H](C)N1C[C@@H](Cc2ccccc2)N(CCc2ccc(Cl)c(Cl)c2)C1=N | -19 | -1 | 63* | -19 | 2 | 3 | 61*
CN(C)c1ccc(NC(=O)c2cccc(C(=O)Nc3ccc(N(C)C)cc3)n2)cc1 | 8 | -1 | 72* | 5 | 1 | 3 | 70*
Cc1cc(N2CCOCC2)nc2ccc(NC(=O)CCC(=O)N3CCN(c4ccc(F)cc4)CC3)cc12 | nt | -1 | 44* | -7 | 2 | 3 | 39
CCOc1ccc(/C=c2\sc3nc(-c4ccco4)nn3c2=O)cc1OCC | 11 | -1 | 13 | -25 | -15 | 24 | nt
Cc1nn(-c2ccc(Br)cc2)c(=O)c2ccccc12 | -8 | 0 | 75* | 12 | 0 | -2 | 2
CC(=O)n1cc([C@@H]2C=C(C(=O)N3CCN(C)CC3)O[C@H](OCc3ccc(CO)cc3)C2)c2ccccc21 | -23 | 0 | 46* | 3 | 0 | -7 | 52*
COc1cc(NC(=O)C2CC(c3ccc(Cl)cc3)=NO2)cc(OC)c1OC (centres undefined) | 0 | 0 | 44* | -7 | -2 | 5 | 38
Cc1ccc(S(=O)(=O)N(CC(=O)Nc2ccc(C)cc2C)C(=O)N2CCN(C)CC2)cc1 | 10 | 0 | 9 | -2 | 1 | -1 | nt
O=C(Cc1ccc(Cl)cc1)Nc1ccc(N2CCN(C(=O)c3ccco3)CC2)cc1 | 9 | -1 | 47* | 6 | 2 | -1 | 53*
Nc1ncnc2c1ncn2C1C=C(CO)C(O)C1O (centres undefined) | 26 | 0 | nt | 4 | -1 | -5 | nt
CC1(C)Oc2ccc3ccc(=O)oc3c2[C@@H](O)[C@H]1O | nt | 0 | -3 | 3 | 0 | 2 | nt
COc1ccc(C(=O)Nc2ccc(-c3ccc(C)o3)cc2)cc1S(=O)(=O)N1CCOCC1 | -54 | -1 | 63* | -3 | -2 | -1 | 37
O=C(c1ccccc1)c1coc2ccc(O)c(CN3CCOCC3)c12 | 2 | 0 | 43* | -2 | -1 | -3 | 44*
C#CCOCCOCCOCCNc1nc(N2CCN(C(=O)CCCCCCCCCCNC(=O)[C@@H](CCC(=O)O)n3cc(CCCCCN)nn3)CC2)nc(N2CCN(C(=O)CCCCCCCCCCNC(=O)[C@H](CO)n3cc(CCCCCN)nn3)CC2)n1 | -22 | 0 | 46* | -8 | 8 | 2 | 31
Cc1cccc(N2C(=O)CC(N3CCC(c4nc5ccccc5[nH]4)CC3)C2=O)c1 (centres undefined) | 4 | 2 | 9 | -3 | 2 | 0 | nt
CC(C)(C)OC(=O)C[C@H]1C/C=C\C[C@H](CC(=O)NCCO)C(=O)N2CCC[C@@H]2COC1=O | -7 | 0 | 18 | 3 | -3 | 2 | nt
Cc1ccc(C2CC(c3ccccc3C)n3nc(N)nc3N2)cc1 (centres undefined) | 13 | 0 | 47* | 2 | -1 | 0 | 48*
CCN(CC)c1ccc(CNc2ccc3c(c2)ncn3C(C)(C)C)cc1 | 8 | 0 | 48* | 4 | 0 | -1 | 18
O=C(CCCN1C(=O)/C(=C\c2cccc(Br)c2)SC1=S)Nc1ccc(C(=O)O)cc1 | -20 | 0 | nt | 0 | -3 | 8 | nt
COc1ccc(-c2noc(CCC(=O)NC3CCCCCC3)n2)cc1OC | 7 | 0 | nt | -4 | 3 | 0 | nt
Nc1ncnc2c1ncn2[C@@H]1O[C@H](CO)C[C@H]1O | 2 | -2 | 19 | 0 | 3 | -4 | nt
c1ccc(N=NC2=NN(c3ccccc3)CS2)cc1 | -19 | 0 | nt | 10 | 9 | 4 | nt
CCc1c(C)nc2cc(-c3ccc(OC)c(OC)c3)nn2c1N1CCC(C)CC1 | nt | 0 | 7 | -3 | -1 | 1 | nt
CS(=O)(=O)C1=NSC2=NC(=O)/C(=C\c3ccc(OC(=O)c4ccco4)cc3)C(=N)N21 | nt | nt | 27 | nt | nt | nt | nt
SMILES | Neddyl block | TbMetRS inhib | PREPL inh | Rpn11 inh | HNF4A DNA FP | CSN deneddyl inh | PREPL confirm
O=C(O)c1ccc(N=Cc2c(O)ccc3ccccc23)cc1 | -3 | 0 | 5 | 4 | 12 | -1 | nt
COc1ccc(Cl)cc1NC(=O)CN(C)C(=O)c1ccc(-n2nc(C)cc2C)cc1 | 7 | 0 | 14 | 5 | 3 | -4 | nt
CC(C)C[C@@H](C(=O)NC1CCN(Cc2ccccc2)CC1)N1C(=O)N2CCc3c([nH]c4ccccc34)[C@@]2(C)C1=O | -3 | -1 | 44* | 13 | 2 | 5 | 33
O=C(Cn1c(O)c(/C=C2\C=Nc3ccc(Br)cc32)sc1=O)N1CCCC1 | 2 | 0 | 43* | 4 | -2 | 15 | 36
CCOc1ccc(C=NNc2ccc(S(=O)(=O)Nc3ccccc3C(=O)O)cc2[N+](=O)[O-])cc1 | -23 | 0 | 65* | -6 | -34 | -4 | 69*
N#C/C(=C\c1ccc(N2CCOCC2)o1)C(=O)Nc1ccc(O)cc1 | i | 0 | 12 | nt | 217 | 182 | nt
NNC(=O)c1oc2nc(-c3ccco3)cc(-c3ccco3)c2c1N | -6 | 3 | 47* | 14 | 10 | -1 | 57*
COc1cc(NC(=O)CCN2CCOCC2)cc(OC)c1 | 4 | 0 | nt | 8 | 1 | 4 | nt
O=C(CSc1nnc(-c2ccccc2)c(-c2ccccc2)n1)NCc1ccco1 | -18 | -1 | 0 | -1 | 2 | 2 | nt
COc1ccc(C(=O)Oc2c(C)occc2=O)cc1OC | -2 | -2 | 2 | 2 | 0 | 0 | nt
CC(C)(C)[C@H]1C=C(C(=O)N2CCN(Cc3ccc4c(c3)OCO4)CC2)O[C@@H](OCCCCO)C1 | -15 | 0 | 44* | 6 | 5 | -2 | 43
Cc1cccc(NC(=O)C(C)Sc2ncnc3sccc23)c1 (centres undefined) | -6 | 0 | nt | 8 | 3 | 6 | nt
CCOc1ccc(-c2c(=O)n(OCc3ccccn3)c3ccccc3[n+]2[O-])cc1 | -28 | -1 | 68* | -8 | 3 | 4 | 50*
COc1cc2c(C#N)c(N3CCN(C)CC3)nc(N)c2c(N)n1 | nt | 0 | 45* | 9 | -1 | 0 | 34
Cc1nnc(N/N=C/c2cccc(C(F)(F)F)c2)n1N | -7 | 1 | 3 | 0 | 1 | -1 | nt
COc1ccc(CNC(=O)Cc2c(C(=O)O)[nH]c3ccccc23)c(OC)c1 | 5 | 0 | 126* | -5 | 2 | 2 | 3
